Assay results published in ChEMBL document CHEMBL3865796, “Novel (2,6-difluorophenyl)(2-(phenylamino)pyrimidin-4-yl)methanones with restricted conformation as potent non-nucleoside reverse transcriptase inhibitors against HIV-1” (Eur J Med Chem, 2016).

How the values were obtained:
[1] = Selectivity index, ratio of CC50 for human MT4 cells to EC50 for wild type HIV-1 3B reverse transcriptase infected in human MT4 cells; assay type: toxicity, cell-based; conditions: read-out: Ratio CC50/EC50
[2] = Cytotoxicity against human MT4 cells assessed as decrease in cell viability after 5 days by cell titer glo based luciferase reporter gene assay; assay type: toxicity
Summary of the method: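 Mock-infected MT-4 cells (pre-treated with RPMI) in complete RPMI (10% FBS, 1% P/S) received 1:3 serial DMSO dilutions of compound, further diluted 200-fold into medium, in a 384-well format. Incubated 5 days at 37 °C in a humidified incubator. Viability was read as CellTiter-Glo luminescence. CC50 is the concentration giving a 50% fall in signal, from a sigmoidal dose-response fit.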

[3] = Inhibition of wild type HIV-1 3B reverse transcriptase infected in human MT4 cells assessed as inhibition of viral replication after 5 days by cell titer glo based luciferase reporter gene assay; conditions: Human immunodeficiency virus 1, 3B, MT4, 120 h
[4] = Inhibition of wild type HIV-1 3B reverse transcriptase infected in human MT4 cells assessed as inhibition of virus-induced cytopathic effect after 5 days incubation by Cell Titer Glo luminescence assay; conditions: Human immunodeficiency virus 1, 3B

Q: Which selectivity ratio [1] does the source give for `N#Cc1ccc(Nc2nc(C(=O)c3ccc(C#N)cc3)ncc2Br)cc1` here?
A: > 2.06

Q: What about the CC50 at 120 h [2] of the same molecule?
A: > 57 µM

Q: What about the EC50 [3] of the same molecule?
A: 27.7 µM

Q: What does the source list for `COc1cc(F)c(C(=O)c2nc(Nc3ccc(C#N)cc3Br)ncc2Br)c(F)c1`?
A: selectivity ratio [1]: > 3.02; CC50 at 120 h [2]: > 57 µM; EC50 [3]: 18.9 µM

Q: For `N#Cc1ccc(Nc2nccc(C(=O)c3ccc(C#N)cc3)n2)cc1`, which selectivity ratio [1] is on record?
A: > 12.7

Q: What about the CC50 at 120 h [2] of the same molecule?
A: > 57 µM

Q: What about the EC50 [3] of the same molecule?
A: 4.5 µM

Q: What does the source list for `N#Cc1ccc(C(=O)c2nccc(Cl)n2)cc1`?
A: selectivity ratio [1]: < 0.29; CC50 at 120 h [2]: 16.5 µM; EC50 [3]: > 57 µM

Q: With `COc1cc(F)c(C(=O)c2ccnc(Cl)n2)c(F)c1` as the molecule, how does the selectivity ratio [1] read?
A: 1

Q: What about the CC50 at 120 h [2] of the same molecule?
A: > 57 µM

Q: What about the EC50 [3] of the same molecule?
A: > 57 µM

Q: For `O=C(c1ccnc(Cl)n1)c1c(F)cc(Br)cc1F`, which selectivity ratio [1] is on record?
A: 1

Q: And the CC50 at 120 h [2]?
A: > 57 µM

Q: What about the EC50 [3] of the same molecule?
A: > 57 µM

Q: With `N#Cc1ccc(Nc2ccnc(C(O)c3ccc(C#N)cc3)n2)cc1` (stereo not given) as the molecule, how does the selectivity ratio [1] read?
A: 1

Q: What about the CC50 at 120 h [2] of the same molecule?
A: > 57 µM

Q: What about the EC50 [3] of the same molecule?
A: > 57 µM

Q: Which results are given for `COc1ccc(C(=O)c2nc(Nc3ccc(C#N)cc3)ncc2Br)cc1`?
A: selectivity ratio [1]: < 0.04; CC50 at 120 h [2]: 2.45 µM; EC50 [3]: > 57 µM

Q: Which results are given for `COc1cc(F)c(C(=O)c2ccnc(Nc3ccc(C#N)cc3)n2)c(F)c1`?
A: selectivity ratio [1]: > 14200; CC50 at 120 h [2]: > 57 µM; EC50 [3]: 0.004 µM

Q: With `COc1ccc(C(=O)c2ccnc(Nc3ccc(C#N)cc3)n2)cc1` as the molecule, how does the EC50 [4] read?
A: 0.239 µM

Q: What about the selectivity ratio [1] of the same molecule?
A: > 70

Q: And the CC50 at 120 h [2]?
A: > 57 µM

Q: And the EC50 [3]?
A: 0.814 µM

Q: Which selectivity ratio [1] does the source give for `N#Cc1ccc(Nc2ccnc(C(=O)c3ccc(C#N)cc3)n2)cc1` here?
A: > 1.33

Q: And the CC50 at 120 h [2]?
A: > 57 µM

Q: What about the EC50 [3] of the same molecule?
A: 43 µM

Q: For `N#Cc1cc(F)c(C(=O)c2ccnc(Cl)n2)c(F)c1`, which selectivity ratio [1] is on record?
A: < 0.54

Q: What about the CC50 at 120 h [2] of the same molecule?
A: 30.5 µM

Q: And the EC50 [3]?
A: > 57 µM

Q: Which results are given for `O=C(c1ccnc(Cl)n1)c1c(F)cc(F)cc1F`?
A: selectivity ratio [1]: < 0.7; CC50 at 120 h [2]: 40.1 µM; EC50 [3]: > 57 µM

Q: Which selectivity ratio [1] does the source give for `COc1ccc(C(=O)c2ccnc(Cl)n2)cc1` here?
A: < 0.69

Q: What about the CC50 at 120 h [2] of the same molecule?
A: 39.6 µM

Q: And the EC50 [3]?
A: > 57 µM

Q: With `COc1cc(F)c(C(=O)c2nc(Nc3ccc(C#N)cc3)ncc2Br)c(F)c1` as the molecule, how does the selectivity ratio [1] read?
A: 561

Q: What about the CC50 at 120 h [2] of the same molecule?
A: 38.7 µM

Q: What about the EC50 [3] of the same molecule?
A: 0.069 µM

Q: Which selectivity ratio [1] does the source give for `N#Cc1ccc(Nc2cc(F)c(C(=O)c3ccnc(Nc4ccc(C#N)cc4)n3)c(F)c2)cc1` here?
A: 167

Q: What about the CC50 at 120 h [2] of the same molecule?
A: 51.9 µM

Q: And the EC50 [3]?
A: 0.31 µM

Q: Which selectivity ratio [1] does the source give for `N#Cc1ccc(C(=O)c2ccnc(Cl)n2)cc1` here?
A: < 0.56

Q: And the CC50 at 120 h [2]?
A: 31.9 µM

Q: What about the EC50 [3] of the same molecule?
A: > 57 µM

Q: Which selectivity ratio [1] does the source give for `N#Cc1ccc(Nc2ncc(Br)c(C(=O)c3ccc(C#N)cc3)n2)cc1` here?
A: > 7.7

Q: And the CC50 at 120 h [2]?
A: > 57 µM

Q: And the EC50 [3]?
A: 7.4 µM

Q: Which selectivity ratio [1] does the source give for `N#Cc1ccc(Nc2ncc(Br)c(C(=O)c3c(F)cc(O)cc3F)n2)cc1` here?
A: 1

Q: What about the CC50 at 120 h [2] of the same molecule?
A: > 57 µM

Q: What about the EC50 [3] of the same molecule?
A: > 57 µM

Q: What does the source list for `N#Cc1ccc(Nc2nccc(C(=O)c3c(F)cc(F)cc3F)n2)cc1`?
A: selectivity ratio [1]: > 1680; CC50 at 120 h [2]: > 57 µM; EC50 [3]: 0.034 µM

Q: With `N#Cc1ccc(Nc2nccc(C(O)c3ccc(C#N)cc3)n2)cc1` (stereo not given) as the molecule, how does the selectivity ratio [1] read?
A: > 15.4

Q: And the CC50 at 120 h [2]?
A: > 57 µM

Q: What about the EC50 [3] of the same molecule?
A: 3.7 µM

Q: Which selectivity ratio [1] does the source give for `N#Cc1ccc(Nc2nccc(C(=O)c3c(F)cc(C#N)cc3F)n2)cc1` here?
A: > 1120

Q: What about the CC50 at 120 h [2] of the same molecule?
A: > 57 µM

Q: What about the EC50 [3] of the same molecule?
A: 0.051 µM

Q: Which CC50 at 120 h [2] does the source give for `O=C1Nc2ccc(Cl)cc2[C@@](C#CC2CC2)(C(F)(F)F)O1` [EFAVIRENZ] here?
A: 20.6 µM

Q: And the EC50 [3]?
A: 0.001 µM

Q: With `Cc1cc(C#N)cc(C)c1Oc1nc(Nc2ccc(C#N)cc2)nc(N)c1Br` [ETRAVIRINE] as the molecule, how does the CC50 at 120 h [2] read?
A: 5.88 µM
